The values that follow come from paper PMC8266240 (Journal of Enzyme Inhibition and Medicinal Chemistry, 2021).

For the assay, the system named is HeLa cells. In words: Effect of inhibitors/activators on 12A-induced vacuolization in HeLa cells. The class given is cell-based, human. Conditions: pre- or co-treated with 12A, 8 h. The gist of the method:
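HeLa cells, alone or with the vacuolization-inducing test compound, were exposed to modulators for 8 h: pan-caspase inhibitor Z-VAD-FMK, autophagy inhibitors 3-MA and LY294002, autophagy activator rapamycin, bafilomycin A1, cycloheximide, ERK1/2 inhibitor PD98059 and JNK inhibitor SP600125. Some inhibitors were given as a 2 h pre-treatment before the test compound. Vacuoles were assessed by microscopy imaging.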

Molecules are shown by their SMILES. Peptide text beside a SMILES is read from it. * marks the point of attachment. Cbz = O=C(OCc1ccccc1)*; CH2F = FC*

Regarding `Cn1cnc(N)c2ncnc1-2` [3-methyladenine], the “effect on 12A-induced vacuolization” value is “did not decrease”.

For `CO/C1=C\C(C)=C\[C@@H](C)[C@@H](O)[C@@H](C)C/C(C)=C/C=C/[C@H](OC)[C@@H]([C@@H](C)[C@@H](O)[C@H](C)[C@@]2(O)C[C@@H](O)[C@H](C)[C@@H](C(C)C)O2)OC1=O` [Baf-A1, Bafilomycin A1], the “effect on 12A-induced vacuolization” value is “dramatically blocked the formation of vacuoles”.

In the case of `C[C@@H]1C[C@@H]([C@H](O)CC2CC(=O)NC(=O)C2)C(=O)[C@@H](C)C1` [CHX, Cycloheximide], the “effect on 12A-induced vacuolization” value is reported as “dramatically blocked the formation of vacuoles”.

In the case of `O=c1cc(N2CCOCC2)oc2c(-c3ccccc3)cccc12` [LY294002], the “effect on 12A-induced vacuolization” value is on record as “did not decrease”.

`COc1cccc(-c2cc(=O)c3ccccc3o2)c1N` [PD98059]: the “effect on 12A-induced vacuolization” value was “significantly decreased”.

In the case of `Oc1c2ccccc2c2c3c(cccc13)N=N2` [SP600125], the “effect on 12A-induced vacuolization” value is “significantly decreased”.

For the molecule `COC(=O)C[C@H](NC(=O)[C@H](C)NC(=O)[C@@H](NC(=O)OCc1ccccc1)C(C)C)C(=O)CF` [Z-VAD-FMK] (Cbz-Val-Ala-Asp(OMe)-CH2F), the “effect on 12A-induced vacuolization” value was “not inhibited”.

Take `CO[C@H]1C[C@@H]2CC[C@@H](C)[C@@](O)(O2)C(=O)C(=O)N2CCCC[C@H]2C(=O)O[C@H]([C@H](C)C[C@@H]2CC[C@@H](O)[C@H](OC)C2)CC(=O)[C@H](C)/C=C(\C)[C@@H](O)[C@@H](OC)C(=O)[C@H](C)C[C@H](C)/C=C/C=C/C=C/1C` [rapamycin]: the “effect on 12A-induced vacuolization” value is reported as “failed to promote”.
